“Also recorded” adds a separate entry of the source.
Tests used:
Format in all cases: in vivo, Swiss male mice
[1] = test system: scopolamine-induced memory impairment in mice; assay: Morris water maze; conditions: scopolamine 1.5 mg/kg i.p. alone
Procedure, shortened: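 Swiss male mice, n = 10/group. Test compound p.o. in saline 1 h before, scopolamine 1.5 mg/kg i.p. 30 min before each session. Training runs over 6 days, 4 trials/day about 2 min apart, maximum 1 min per trial, then 10 s on the platform if not found. Day 7 probe without platform. Mean ± SEM; repeated-measures two-way ANOVA (training), one-way ANOVA (probe), Tukey.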

[2] = test system: scopolamine-induced memory impairment in mice; assay: Y-maze test in scopolamine-treated mice; conditions: scopolamine 1.5 mg/kg i.p. alone; compared with control group; p < 0.01
Procedure, shortened: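 Swiss male mice, n = 10/group. Test compound p.o. in saline 1 h before, scopolamine 1.5 mg/kg i.p. 30 min before a 10-min session. Arm entry means all four legs inside. Alternation (%) = alternations/(total entries − 2) × 100; entries serve as locomotor index. Arms cleaned with 10% ethanol. One-way ANOVA, Tukey; mean ± SEM.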

[3] = test system: scopolamine-induced memory impairment in mice; assay: Novel object recognition test; conditions: test phase
Procedure, shortened: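 Swiss male mice, n = 10/group. Test compound (5, 10 or 15 mg/kg) p.o. in saline 1 h before, scopolamine 1.5 mg/kg i.p. 30 min before. Box is 45 × 45 × 50 cm; 5-min sample phase, then 5-min test 24 h later with one object replaced. Nose/forepaw contact is scored as exploration, normalized to total exploration time. Repeated-measures two-way ANOVA, Tukey; mean ± SEM.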

[4] = training trials, day 1 to day 6

CN1[C@@H]2C[C@@H](OC(=O)[C@H](CO)c3ccccc3)C[C@H]1[C@@H]1O[C@@H]12 [scopolamine]
time spent in the target quadrant ([1]; probe trial day 7, compared with control group): significantly lower; also recorded: decreased | escape latency [1, 4]: no significant differences | travel (swimming) distance [1, 4]: no significant differences | spontaneous alternation (%) [2]: significantly lower; also recorded: significantly decreased | normalized time exploring novel object versus familiar object ([3]; scopolamine 1.5 mg/kg i.p. alone, p > 0.05): no statistically significant difference

COc1cc2c(cc1OC)C(=O)C(CC1CCN(Cc3ccccc3)CC1)C2 (stereo not drawn) [donepezil]
normalized time exploring novel object versus familiar object ([3]; 5 mg/kg p.o. + scopolamine 1.5 mg/kg i.p., p < 0.001): significantly longer
